# A selection: hits, their analogues and other compounds. The true share with any hit is near 4.1%.
# FLuc act counter = affects firefly luciferase, flagging false hits in luciferase stimulation screens; 200,000 tested, under 10 active; activation factor at 10 µM; ATPlite luciferase biochemical, luminescence, 10 min; 0 = ATP-free wells, 1 = DMSO control; AID 1027; P08659;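 active = luciferase activation factor, scaled between plate controls, of at least 2 with compound at 10 µM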
# Target sequence (P08659 whole entry, looked up): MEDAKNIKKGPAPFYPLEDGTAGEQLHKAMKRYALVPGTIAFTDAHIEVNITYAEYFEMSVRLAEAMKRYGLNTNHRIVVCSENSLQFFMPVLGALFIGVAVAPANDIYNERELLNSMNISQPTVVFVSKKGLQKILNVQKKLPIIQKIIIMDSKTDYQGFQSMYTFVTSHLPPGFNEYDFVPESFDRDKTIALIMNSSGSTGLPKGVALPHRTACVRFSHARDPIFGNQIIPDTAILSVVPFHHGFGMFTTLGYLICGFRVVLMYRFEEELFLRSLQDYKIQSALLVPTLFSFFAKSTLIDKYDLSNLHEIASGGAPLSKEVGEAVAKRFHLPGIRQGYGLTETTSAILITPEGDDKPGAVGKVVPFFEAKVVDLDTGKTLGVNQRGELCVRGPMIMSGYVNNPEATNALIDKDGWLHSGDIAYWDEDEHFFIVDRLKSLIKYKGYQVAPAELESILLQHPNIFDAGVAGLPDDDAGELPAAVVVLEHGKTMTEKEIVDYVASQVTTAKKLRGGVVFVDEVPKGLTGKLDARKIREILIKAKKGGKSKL
#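 System: cell-free luciferase reagent; medium: PBS as buffer for the ATP substrate; doses: test compounds dosed from 2 mM stocks in 100% DMSO; incubation: 10 min, room temperature; measured by: luminescence from luciferase reaction; read-out: luciferase activation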
# NF-kB neuron act = compounds increasing NF-kB expression in human neuronal cells. 190,000 compounds, 1.6% hits. fold change at 12.5 µM. NF-kB reporter expression; active compounds read high; in the data active = fold change above about 3.3
# STAT1 activator = increases IFN-gamma driven STAT1 reporter signal | NIH 3T3 STAT1-luciferase reporter, luminescence; 100% = IFN-gamma alone, no compound | activation (% of control), % at 5.5 µM | 200,000 compounds, 2.6% hits | AID 932;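 active = activation above the screen-wide mean activation plus 3 SD, cut at about 130% in these data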;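 note: raw ratio to IFN-gamma control signal so 100% means no change and 0% no light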
# FLuc inh counter = counter-screen for luciferase assay inhibitors: firefly luciferase inhibition; P08659; ATPLite firefly luciferase biochemical luminescence, 10 min; inhibition, % at 10 µM; 200,000 compounds, 1.5% hits; AID 1006;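 active = inhibition above about 50% when tested at 10 µM, limit read from the data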
# APP 5'UTR act = APP 5'UTR luciferase reporter activation. activation, % at 2 µM. AID 1276. SH-SY5Y APP 5'UTR luciferase reporter, luminescence; zero percent = DMSO vehicle wells. 190,000 compounds, 1% hits;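 active = activation above a set limit, based on mean plus 3 SD of controls, cut at about 140% in these data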
# * hit, by the source's call; / = no result given.
SMILES,FLuc act counter,NF-kB neuron act,STAT1 activator,FLuc inh counter,APP 5'UTR act
CCCSc1nc(C)c(CC(=O)O)c(=O)[nH]1,1,1.1,96,-3,10
O=C(/C(C=Nc1cc2c(oc1=O)CCCC2=O)=C(\O)c1ccccc1)c1ccccc1,1.1,1.2,149*,-6,30
CCOC(=O)CC(=O)CSc1nc2c(cc1C#N)CCCCC2,1,4.6*,141*,4,126
Cc1cc(C(=O)Nc2nc3c(s2)CCCC3)no1,0.5,5.1*,139*,50,152*
CCn1nnc(NC(=O)c2sc3ccccc3c2Cl)n1,0.3,2.5,121,67*,67
CC(=C/c1ccccc1)/C=N/NC(=O)c1ccc2nc[nH]c2c1,0.2,1.3,102,82*,-18
CCC(=O)Nc1cccc(NC(=S)NC(=O)c2cccc(C)c2)c1,0.9,2.9,124,11,86
COc1ccc(NC(=O)NC23CC4CC(CC(C4)C2)C3)cc1OC,1,1.4,95,-2,7
Nc1nc(Nc2cccc(F)c2)nc2ccccc12,0.4,5.3*,145*,57*,97
Cc1ccccc1CSCC(=O)NCCSc1ccccn1,1.1,1.2,102,-5,4
Cc1cc(C2=NNC(=NC3CC3)SC2)c(C)n1Cc1ccco1,0,0.36,53,96*,-47
CCc1nc2ccccc2[nH]1,1,1.2,101,-1,11
Fc1ccccc1NC(=S)N1CCC(c2ccccc2)C1 (stereo not drawn),0.8,2.5,146*,15,61
O=C(Nc1nc2ccc(Cl)cc2s1)c1ccco1,0.4,7.3*,116,63*,132
COc1ccc(OC)c(C(=O)N2CCC(C(=O)c3ccc(F)cc3)CC2)c1,1,1.1,104,-4,9
O=C(CSc1nc(-c2ccccc2)cc(=O)[nH]1)N1CCOCC1,1.1,0.93,100,-5,22
O=c1[nH]c(SCc2cccc(Cl)c2)nc2[nH]ncc12,1,0.77,100,-3,16
COc1ccc(CCNC(=O)C(C)Sc2ccc(C)cc2)cc1OC (stereo not drawn),1.1,1,98,-6,-9
COc1ccc(/C=N/n2c(N)nc3ccccc32)cc1OC,0.4,0.95,115,60*,12
NC(=O)c1ccsc1NC(=O)COC(=O)Cc1cccc2ccccc12,1,0.69,83,0,3
Cc1ccc(NC(=O)c2ccc(OCC3CCCO3)cc2)cc1 (stereo not drawn),0.5,3.4*,136*,53*,108
N/C(=N\OC(=O)c1cccc(Cl)c1)c1ccccn1,0.1,5.3*,77,91*,166*
C=CCNc1ncnc2c1cnn2-c1cccc(C)c1,0.6,5*,142*,42,212*
Cc1ccc(S(=O)(=O)N2CCC(C(=O)NCc3ccncc3)CC2)cc1,1.1,0.98,105,-5,6
O=C(COc1ccc2ccccc2c1)Nc1nccs1,0.2,6.5*,84,84*,190*
SMILES,FLuc act counter,NF-kB neuron act,STAT1 activator,FLuc inh counter,APP 5'UTR act
Cc1cc(C)cc(C(=O)N2CCN(c3ccccn3)CC2)c1,1,1.1,98,-5,-17
O=C(/C=C/c1cccs1)Nc1cccnc1,0.4,1.9,127,62*,62
O=C(N/N=C1\CCc2ccccc21)c1ccccc1O,0.1,3.8*,104,90*,128
COC(=O)c1ccc(CSc2nc(N)cc(N)n2)cc1,0.8,1.4,105,22,19
Cc1cc2ccccc2n1CCNC(=O)c1ccc(Br)o1,1,1.1,106,0,24
Cn1c(=NC(=O)C2CCCCC2)sc2cc([N+](=O)[O-])ccc21,1,0.91,103,-5,13
Cc1cc(C(=O)COC(=O)c2ccncc2)c(C)n1Cc1ccco1,0.2,0.6,129*,79*,25
CCOC(=O)c1sc(NC(=O)C2CCC2)cc1C,0.5,1.8,120,50*,46
O=C(Nc1ccc(N2CCOCC2)cc1)c1cc2ccccc2o1,0.6,2.5,171*,41,91
CCOC(=O)c1ccc(Nc2ncccc2[N+](=O)[O-])cc1,0.9,7.8*,135*,14,151*
O=C(CCN1C(=O)c2cccc3cccc(c23)C1=O)NCc1cccnc1,1,1.2,96,-4,-4
CCOc1ccc(NC(=O)Nc2cccs2)cc1,0.2,4.5*,123,83*,/
CCOc1ccc(C(=O)NCC2OCCc3ccccc32)cc1 (stereo not drawn),0.8,1.3,96,19,7
O=C(NN=C1c2ccccc2-c2ccccc21)c1cccc(Br)c1,1,1.2,95,-2,-6
O=C(c1ccco1)N1CCN(C(=O)N2c3ccccc3Sc3ccccc32)CC1,1,4.7*,101,0,-93
CC(CCc1ccccc1)NC(=O)CN1C(=O)NC2(CCCCC2)C1=O (stereo not drawn),1.1,1,92,-7,-7
CCOC(=O)c1cc(-c2ccc(N)cc2)sc1N,0.9,3,139*,13,19
O=C(NCc1ccccc1)c1ccccc1C(=O)c1ncc[nH]1,1.1,/,99,-10,15
O=C(OCc1nnc(-c2ccccc2)o1)C1CCN(S(=O)(=O)c2cccs2)CC1,1.1,1.4,94,-9,13
Cn1c(=O)c2[nH]c(CNCc3ccccc3Cl)nc2n(C)c1=O,1,1,93,-3,-4
Cc1ccc(C(=O)/C=C\C(=O)c2ccc(C)cc2)cc1,1,2.4,93,0,-88
CCCC12CN3CCN(CC(C3)/C1=N\NC(=O)c1ccc(C(C)(C)C)cc1)C2,1,0.95,98,-3,-7
OCCC1CN(Cc2cccn2-c2ccccn2)CCN1Cc1ccccc1 (stereo not drawn),1.1,1,94,-6,-3
COCCn1c(C)cc(C(=O)COC(=O)c2cc3c(s2)CCC3)c1C,1.1,1,136*,-6,17
C/C(=N\Nc1ncc(Cl)cc1Cl)c1ccc2c(c1)OCO2,1,1.4,119,2,7
Cc1ccc(C(=O)NC2CCSC2=O)cc1 (stereo not drawn),1.1,1.3,99,-5,/
O=C(Nc1ccc(CN2CCOCC2)cc1)c1cc2ccccn2n1,0.2,0.88,84,78*,86
Cc1nc2cc(NC(=O)NCc3ccc4c(c3)OCO4)ccc2o1,1,0.85,91,-1,0
Cc1c(-c2ccccn2)c(=O)[nH]n1-c1ccc(F)cc1,0.4,3.8*,105,61*,125

# From PubChem BioAssay
